TMEM16A inh – blocks the mouse calcium-activated chloride channel TMEM16A | AID 588511 | Q8BHY3 | HEK293 TMEM16A/YFP iodide influx fluorescence, ionomycin | normalized B-score (activity score, 25-100; higher = stronger inhibition) at 10 µM | 310,000 tested, 1.2% active;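 active = ratio plate-corrected score three or more library SD toward inhibition, starting fluorescence score within five deviations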;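 note: score derived from kinetic fluorescence span divided by baseline fluorescence per well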
SR-BI DiI inh – inhibitors of mouse SR-BI mediated HDL lipid uptake. Q61009. ldlA[mSR-BI] CHO cells, DiI-HDL uptake fluorescence, 3 h. inhibition, % at 12.5 µM. 320,000 tested, 0.96% active;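 active = mean replicate inhibition of at least 70% and a set share of replicates each scoring 70 or more; inconclusive = meets just one of the two criteria; inactive = fails both criteria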;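 note: 0% = median of neutral control wells and 100% = median of positive control wells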
SR-BI DiI-HDL act – SR-BI HDL lipid transfer activation | CHO ldlA[mSR-BI] cells, DiI-HDL uptake fluorescence, 3 h; 100 = double the neutral-control signal | activation, % at 12.5 µM | 320,000 tested, 0.096% active;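 active = mean replicate activation of at least 60% and every replicate at or above 60%; inconclusive = mean or all-replicate condition met, but not both; inactive = mean below 60% and not all replicates reaching 60%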;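 note: 0% = median plate neutral-control signal and 100% = twice that signal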
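Material: SR-BI-overexpressing, LDLR-lacking CHO cells | Dosing: Single compound concentration, delivered by pin transfer | Probe or stimulus: Labelled HDL, 10 µg/mL | Signal: Bottom-read cell fluorescence after medium removal, ex 550/em 595 nm | Schedule: 3 h, 37 °C | Evaluation: HDL uptake via cellular fluorescence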
TMEM16A act – mouse TMEM16A channel activation, primary screen; HEK293 TMEM16A/YFP-H148Q/I152L, iodide quench fluorescence; stronger effect = lower value; B-score at 10 µM; 340,000 tested, 0.3% active; AID 623877;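 active = fluorescence-ratio B-score plate-corrected deviation score at least 3 library SD below zero, with starting fluorescence score within 5 deviations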;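 note: channel opened by trigger with iodide after compound preincubation; score built on the fluorescence ratio of max minus min over baseline; more negative score means more quench and so TMEM16A activation or potentiation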
FID counter – displaces DNA intercalator in HCV helicase counter-screen. AID 1845. 290,000 tested, 0.17% active. inhibition, % at 7.9 µM. DNA fluorescent intercalator displacement, fluorescence; in the data active = inhibition above about 37%;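 note: 0% = vehicle and 100% = reference compound; higher means more ethidium bromide displaced from hairpin DNA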
Kir21 block – blocks the mouse Kir2.1 inward-rectifier potassium channel | P35561 | 310,000 tested, 0.85% active | HEK293-Kir2.1, FluxOR thallium flux fluorescence; stronger effect = lower value | AID 1672 | B-score at 10 µM;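 active = fluorescence ratio B-score at or below minus 3 SD of library scores, with starting-brightness B-score within 2 SD, cut at about -4.2 in these data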;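 note: channel flux triggered by added potassium and thallium sulfate stimulus; B-score of peak minus minimum fluorescence over baseline after thallium stimulus; more negative B-score means stronger Kir2.1 block with less thallium influx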
Numbers without * were called inactive; i = inactive; ? = inconclusive; · = no result given. Sampled rows, rich in hits. Any-hit rate of the full collection: about 3%.

SMILES | TMEM16A inh | SR-BI DiI inh | SR-BI DiI-HDL act | TMEM16A act | FID counter | Kir21 block
Cc1cccc(C=NOCCc2ccccc2)n1 | · | -17 | 17 | i | · | ·
Cc1ccc(NC(=O)COC(=O)Cc2cccs2)cc1S(=O)(=O)N1CCOCC1 | i | -14 | 14 | i | -15 | 0.2
COc1ccc(CC(=O)N(c2ccccc2)c2nc(C)cs2)cc1 | i | 9 | -9 | i | -22 | -5.5*
CN=C1S/C(=C\c2ccc(Cl)cc2)C(=O)N1C | i | · | · | i | -6 | -2.1
COC(=O)CSC1=NS(=O)(=O)c2ccccc21 | i | -43 | 43 | i | 0 | -5.8*
COc1cc(/C=C(\C#N)C(=O)N2CCc3ccccc32)ccc1O | i | -6 | 17 | i | -5 | -0.31
COc1cc(C2=NOC(C(=O)N3CCN(c4ccc(F)cc4)CC3)C2)cc(OC)c1OC (configuration not stated) | i | 79* | -79 | i | -32 | 0.53
CSCC[C@@H](C(=O)O)N1Cc2ccccc2C1=O | i | 2 | -2 | i | · | -0.52
COCC(C)N1CC(O)=C(c2nc(-c3ccc(Cl)cc3)cs2)C1=N (configuration not stated) | i | 82* | -82 | i | -2 | 0.03
COc1ccc(OC)c(CCNC(=O)c2cccc(NC(=O)C3=C(C)OCCS3)c2)c1 | i | 57 | -57 | i | -47 | 0.46
Cc1ccc2c(cnn2C(=O)CCCC(=O)NC(C)c2ccccc2)c1 (configuration not stated) | i | -28 | 28 | i | -38 | -0.05
C/C=C/c1ccc(OCCOCCNCc2ccccc2)c(OC)c1 | i | 24 | -24 | i | 13 | -6.2*
CCCCCCCCN1[C@@H](CC(=O)OC)c2cc(F)ccc2S1(=O)=O | i | -3 | 3 | i | · | -0.77
C[C@]12C(=O)N(c3ccc(Br)cc3)C(=O)N1[C@@H]1c3ccccc3OC[C@@H]1[C@H]2c1ccccc1 | i | 75* | -75 | i | -12 | -0.02
COc1cc(C)c(S(=O)(=O)N2CCCC2)cc1C(C)C | i | 31 | -31 | i | -16 | -4.4*
O=C(NC1CC1)c1ccc2c(c1)ncn2C1CCCC1 | i | -10 | 10 | i | -2 | -0.19
Cn1c(COc2cccc3ccccc23)nnc1SCC(=O)OC1CCCCC1 | i | 2 | -2 | i | -36 | -2.2
CN(C)c1ccc(NC(=O)Nc2ccc3snnc3c2)cc1 | i | 48 | -48 | i | 12 | -2.1
Cc1c(N2C(=O)/C(=C/c3ccc(N(C)C)cc3)N(C)C2=S)c(=O)n(-c2ccccc2)n1C | · | 7 | -7 | -8* | · | ·
Cc1ccccc1OCCNCC(C)O (configuration not stated) | i | -39 | 39 | i | 14 | -0.15
O=C(CN1CC[n+]2c(-c3cccs3)csc21)c1ccc(-c2ccccc2)cc1 | i | 77* | -77 | i | 4 | -0.69
Cn1c(CNc2cccc(Cl)c2)nnc1SCC(=O)OC1CCCCC1 | i | -3 | 3 | i | -35 | -4.2*
COc1ccc(C(C)=O)cc1CC(=O)Nc1ccc2c(c1)CCC2 | i | · | · | i | -19 | -0.94
O=C(NCCCCNC(=O)c1ccccc1Br)c1ccccc1Br | i | · | · | i | · | -0.22
O=C(COc1ccc2c(c1)oc(=O)c1ccccc12)NCCN1CCOCC1 | i | · | · | i | 20 | 1.5
SMILES | TMEM16A inh | SR-BI DiI inh | SR-BI DiI-HDL act | TMEM16A act | FID counter | Kir21 block
CC(C)(C)[C@@H]1COC(=O)[C@H](Cc2ccc(F)cc2)C/C=C\C[C@@H](CC(=O)NCCO)C(=O)N1 | · | -29 | 29 | i | · | ·
Cc1ccc(OCCNCc2ccccc2)c(C)c1 | i | 14 | -14 | i | 14 | -4.6*
Cc1[nH]c(=O)nc(SCc2cccc(Cl)c2)c1C#N | i | · | · | i | -4 | 1.6
Cc1ccc(NC(=S)NNC(=O)c2ccccc2O)c(C)c1 | 100* | 27 | -27 | i | -7 | 1.1
CCCCc1ccc(N=N/C(C(=O)Nc2cc(OC)c(NC(C)=O)cc2OC)=C(/C)O)cc1 | i | 87* | -87 | i | 0 | -0.85
CCCc1ncc(CN2CCC(C(=O)Nc3cccc(-c4cscn4)c3)CC2)cn1 | i | 1 | -1 | i | -10 | -0.48
COc1cc(/C=N/NC(=O)C23CC4CC(CC(C4)C2)C3)cc(Br)c1O | i | 17 | -17 | i | -18 | 0.51
CCOC(=O)C1(CCOc2ccccc2)CCN(Cc2ccc(-n3cccn3)cc2)CC1 | 25* | 14 | -14 | i | 21 | -0.55
CC(C)NC(=O)CSc1nc(Cc2cccs2)nc2ccccc12 | i | -22 | 22 | i | -13 | -4.6*
COCc1cc(N2CCN(c3ccccc3F)CC2)nc(-c2ccccc2)n1 | i | 80* | -80 | i | -3 | 0.01
COc1cc(NC(C)=O)ccc1NC(=O)c1cc2ccccc2o1 | i | 5 | -5 | i | -14 | 1.1
COc1cc(/C=C/c2nc3ccccc3s2)cc(OC)c1O | i | 11 | -11 | -6.9* | -13 | -1.5
COc1cc(CNC(C)(C)CO)cc(Br)c1OCc1ccc(Cl)cc1 | i | -3 | 3 | i | 28 | -4.8*
N#Cc1ccc(-c2ccc(F)cc2)nc1SCC(=O)Nc1sc2c(c1C#N)CCC2 | i | 78* | -78 | i | -2 | 2.5
COc1cc(C(=O)Nc2cccc(S(=O)(=O)N3CCCC3)c2)c([N+](=O)[O-])cc1OC | i | 74* | -74 | i | · | -0.79
Cc1cccc(N2CCc3c2nc2ccc(Br)cc2c3N)c1 | i | 91* | -91 | i | -1 | -0.56
COC(=O)c1c(C(=O)c2ccc(Br)cc2)n(C)c2ccccc12 | · | -11 | 11 | i | · | ·
O=C(Nc1ccc(NC(=O)c2ccc([N+](=O)[O-])cc2[N+](=O)[O-])cc1)c1ccco1 | i | 27 | -27 | i | 2 | -0.87
CCOc1ccccc1-c1c2cc(O)c(=O)cc-2oc2cc(O)c(O)cc12 | · | 73* | -73 | i | -17 | ·
